# Compound activity from PubChem.
# Most compounds without a hit are left out; they make up all but 4% or so of the library.
# FN deposit inh = inhibitors of fibronectin matrix deposition, primary screen, AH1F cells, Alexa488-fibronectin fluorescence, plate reader; AH1F fibroblasts, overnight; inhibition, % at 12.6 µM; 350,000 compounds, 0.086% hits; AID 743247, 2014;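 active = mean inhibition across replicates of 30% or more, regardless of how many single replicates reach that level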;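 also: positive control wells lacked labelled fibronectin entirely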
#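 Material: AH1F fibroblast monolayer depositing Alexa488-labelled fibronectin into matrix | Input: 10000 AH1F cells/well | Medium: DMEM plus 2% serum, read in PBS | Reagent: Alexa488-fibronectin, 24 nM final in well | Compound dosing: One dose per compound, pinned | Schedule: 1 h adhesion, overnight exposure | Measured by: Fluorescence at 485 nm excitation, 525 nm emission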
# rRNA inh HTS = reduced GFP signal of wild-type E. coli, primary screen, bacterial rRNA inhibitor project, GFP/RFP fluorescence, OD600, single point; 350,000 compounds, 1.6% hits; GFP signal change (wild-type ribosome), % (test concentration not listed); E. coli WT GFP vs humanized-ribosome RFP mutants, 24 h; hits give low values; DMSO median 0, no signal -100; AID 720706, 2013;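 active = significant combined selectivity score with lowered wild-type GFP, culture density cut under 30%, mutant RFP and density less affected; inactive = any of these conditions unmet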
# E-selectin induc = E-selectin induction in HUVECs, primary screen, imaging, HUVEC, immunofluorescence imaging, single point. P16581. normalized: neutral wells 0, TNF-alpha wells 100. activation, % at 7.58 µM. 260,000 compounds, 0.37% hits. AID 686992, 2013;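 active = mean E-selectin-positive cell signal at least 10% of the positive control, reached in at least 60% of replicates, without over 20% cell loss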
#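 Assay system: HUVEC primary endothelial cells. Input: 3,000 HUVEC seeded per well. Doses: one compound dose added by pin transfer. Read-out basis: % PE-positive cells. Benchmarks: TNF-alpha high, DMSO low. Detection: immunofluorescence imaging. Buffer or medium: EGM-2, gelatin.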
# C2C12 statin = suppressors of statin myotoxicity in C2C12 myotubes, primary screen, cell-based, single point, plate reader; C2C12 myotubes + simvastatin, ATP luminescence, 48 h; scaled: DMSO 0, geranylgeraniol control 100; rescue of ATP level, % at 7.49 µM; 330,000 compounds, 0.78% hits;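 active = mean ATP rescue above about 67%, or every replicate alone reaching that limit, limit read from the data, passing the limit was not always enough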;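 also: myotubes were challenged with 10 µM simvastatin during compound exposure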
# FGF22 binding = binders of human FGF22 protein, primary screen, FGF22 synaptogenesis inhibitor project, biophysical, thermal shift, single point. Fibroblast growth factor 22 (Homo sapiens), Q9HCT0. recombinant FGF22 thermal shift, SYPRO orange fluorescence; percent of sucrose octasulfate shift, DMSO zero. activity (Tm shift, normalised), % at 9.99 µM. 340,000 compounds, 1.5% hits;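 active = mean Tm shift, scaled 0 neutral to 100 positive control, at about 1.3% or above, every replicate too, limit read from the data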
# Target sequence (Q9HCT0 whole entry, looked up): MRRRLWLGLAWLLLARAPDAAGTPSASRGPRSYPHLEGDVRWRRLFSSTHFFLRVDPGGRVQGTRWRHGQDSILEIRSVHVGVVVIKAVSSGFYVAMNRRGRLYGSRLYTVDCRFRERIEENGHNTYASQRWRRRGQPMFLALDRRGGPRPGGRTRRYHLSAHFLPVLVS
# SIRT5 inh = SIRT5 desuccinylase inhibitors, primary screen, biochemical, fluorescence imaging, single point, set 5; NAD-dependent protein deacylase sirtuin-5, mitochondrial (Homo sapiens), Q9NXA8; Purified SirT5, succinyl-peptide AMC, trypsin-coupled fluorescence; inhibition, % at 15 µM; 330,000 compounds, 1.1% hits; in the data active = inhibition above about 15%
# * marks the source's active call; other numbers are inactive results; x = not tested or not shown.
SMILES,FN deposit inh,rRNA inh HTS,E-selectin induc,C2C12 statin,FGF22 binding,SIRT5 inh
CNC[C@@H]1OCCCC[C@H](C)Oc2ccc(NC(=O)CCC(F)(F)F)cc2C(=O)N([C@@H](C)CO)C[C@H]1C,x,8,0,9,0,1
O=C(/C=C/c1ccc(-c2ccc(F)cc2)o1)N1CCCC1,5,-42,0,x,0,21*
O=C(C[C@H]1CC[C@H]2[C@@H](COC[C@@H](O)CN2Cc2ccccc2F)O1)N[C@H]1CCN(Cc2ccccc2)C1,-4,0,0,17,0,-3
O=C(O)c1cccc2c1C(=O)c1ccccc1-2,12,1,1,8,0,0
O=C(/C=C/Nc1ccc(Oc2ccccc2)cc1)c1ccco1,-9,-25*,x,x,0,-2
COc1ccc(S(=O)(=O)N(C)C[C@@H]2Oc3ccc(NC(=O)Nc4cccc5ccccc45)cc3C(=O)N([C@@H](C)CO)C[C@H]2C)cc1,6,0,0,x,x,x
CO[C@H]1CC[C@H]2CCN(C)C(=O)C[C@H](c3ccccc3)CN(C)C(=O)c3cccc(C#N)c3OC[C@H]1O2,5,0,0,-7,0,0
COc1ccc2[nH]c3c(NCCCOC(C)C)ncnc3c2c1,-4,-6,0,x,0,-26
O=C(NNC(=O)c1ccccc1-n1cccc1)c1ccccc1,x,x,x,-15,x,x
COc1ccccc1CN(C)CC(=O)Nc1ccc(Cl)cc1C(F)(F)F,9,-34*,-3,6,0,-3
CO[C@@H]1CN(C)C(=O)c2ccc(NC(=O)NC(C)C)cc2OC[C@@H](C)N(Cc2cncnc2)C[C@@H]1C,-9,1,0,5,x,x
Cc1ccc(S(=O)(=O)N(C)C)cc1NS(=O)(=O)c1ccc(Cl)s1,4,-45*,x,x,0,-7
COCc1cn(CC[C@@H]2CC[C@@H](NC(=O)CCN3CCCCC3)[C@@H](CO)O2)nn1,0,1,0,-3,0,-1
Cc1ccc(S(=O)(=O)N(C)C[C@H]2OCCCC[C@@H](C)Oc3ccc(NS(=O)(=O)c4ccccc4)cc3C(=O)N([C@@H](C)CO)C[C@H]2C)cc1,x,-1,0,10,0,22*
C[C@@H]1CN([C@@H](C)CO)C(=O)Cc2cc(NC(=O)Cc3cn(C)c4ccccc34)ccc2O[C@H]1CN(C)Cc1ccc(C(F)(F)F)cc1,-7,5,61*,104*,0,2
COc1ccc2c3c([nH]c2c1)[C@@H](CO)N(C(=O)C1CCOCC1)CC31CCN(Cc2cccc(F)c2)CC1,5,2,x,x,x,x
CSc1nsc(SCC(=O)NC2CCCCC2)n1,x,x,x,69*,x,x
Cc1ccc(S(=O)(=O)N[C@@H]2C=C[C@H](CC(=O)N3CCN(c4ccccc4)CC3)O[C@@H]2CO)cc1,-3,-3,0,-8,0,25*
O=C(Nc1ccccc1C(=O)N1CCOCC1)c1ccc(F)cc1,x,x,x,86*,x,x
O=C(Cc1csc(-c2ccccc2)n1)Nc1ccc(C(F)(F)F)cc1,1,x,x,6,x,x
Cc1ccc2nc(-c3ccc(NC(=O)CSCC(=O)O)cc3)sc2c1,-17,-36,x,-3,0,-2
